Source: PubChem
DNMT1 block = blocks human DNA methyltransferase DNMT1 | DNMT1 molecular beacon, Hinp1I cleavage, fluorescence | inhibition (reported as % activation of signal), % at 10 µM | 0.83% of 360,000 active; in the data active = inhibition above about 50%
Target sequence (P26358 504-1616 limits assumed): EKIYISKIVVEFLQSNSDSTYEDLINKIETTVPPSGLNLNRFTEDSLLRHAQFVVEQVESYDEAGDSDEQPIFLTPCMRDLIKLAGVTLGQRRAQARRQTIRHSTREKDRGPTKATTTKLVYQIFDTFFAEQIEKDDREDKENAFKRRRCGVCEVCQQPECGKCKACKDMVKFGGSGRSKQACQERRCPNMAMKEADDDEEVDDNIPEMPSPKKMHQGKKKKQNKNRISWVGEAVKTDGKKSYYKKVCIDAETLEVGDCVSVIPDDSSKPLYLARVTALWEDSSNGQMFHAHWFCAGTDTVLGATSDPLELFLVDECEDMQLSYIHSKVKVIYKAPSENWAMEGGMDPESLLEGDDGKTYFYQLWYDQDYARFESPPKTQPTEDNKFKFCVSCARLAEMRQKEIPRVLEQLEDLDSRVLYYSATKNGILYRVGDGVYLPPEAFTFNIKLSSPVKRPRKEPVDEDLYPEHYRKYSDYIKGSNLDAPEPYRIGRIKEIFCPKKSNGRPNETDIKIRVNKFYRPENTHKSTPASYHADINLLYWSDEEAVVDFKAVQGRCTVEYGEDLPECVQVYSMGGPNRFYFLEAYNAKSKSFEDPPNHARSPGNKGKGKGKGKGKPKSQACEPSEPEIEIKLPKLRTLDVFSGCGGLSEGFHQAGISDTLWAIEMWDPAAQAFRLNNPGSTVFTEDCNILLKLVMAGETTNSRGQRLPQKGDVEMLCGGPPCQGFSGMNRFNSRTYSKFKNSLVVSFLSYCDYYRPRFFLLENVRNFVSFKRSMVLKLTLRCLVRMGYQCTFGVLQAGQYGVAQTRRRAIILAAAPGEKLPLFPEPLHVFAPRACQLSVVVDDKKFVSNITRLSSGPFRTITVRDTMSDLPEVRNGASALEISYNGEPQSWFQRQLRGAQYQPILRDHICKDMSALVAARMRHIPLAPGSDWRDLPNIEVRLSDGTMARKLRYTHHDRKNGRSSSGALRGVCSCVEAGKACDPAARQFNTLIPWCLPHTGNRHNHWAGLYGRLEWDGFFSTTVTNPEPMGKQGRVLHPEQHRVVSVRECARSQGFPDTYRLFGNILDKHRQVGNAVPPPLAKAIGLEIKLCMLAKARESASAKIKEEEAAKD
SUMO1 PPI mod = alters human SUMO1 binding to SIM partners; P63165; SUMO1 binding to a labelled peptide, TR-FRET, 1 h; inhibition, % at 20 µM; 0.33% of 360,000 active; AID 602429; in the data active = inhibition above about 37%
Scp1 inh = inhibitors of human Scp-1 phosphatase; Q9GZU7; Recombinant Scp1, phosphopeptide, malachite green phosphate absorbance; inhibition, % at 20 µM; 0.88% of 340,000 active;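 active = inhibition above about 50% at 20 µM, limit read from the data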;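 also: plate controls were DMSO wells with enzyme for no effect and wells lacking enzyme for full effect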
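Test system: SCP-1 phosphatase catalytic domain, residues 76-261 | Compound dosing: One concentration, 20 µM, with 1.0% DMSO | Schedule: 45 min room-temperature reaction, 5 min colour, 30 min stabiliser | Detection: Absorbance at 630 nm | Read-out basis: % inhibition of SCP-1 phosphate liberation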
LMPTP inh = blocks human LMPTP phosphatase; 0.22% of 360,000 active; recombinant LMPTP-A, OMFP fluorogenic substrate, fluorescence intensity; inhibition, % at 20 µM; AID 651560;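 active = compounds that cut the enzyme signal by at least half of the control window in the single-dose screen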;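 also: plate controls were DMSO wells with enzyme plus substrate for no effect and substrate without enzyme for full effect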
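test system = LMPTP-A | amount = 0.625 nM LMPTP-A final | reagent = fluorogenic phosphatase substrate OMFP at 400 µM final | incubation = 50 min at room temperature | benchmarks = no-enzyme low control, uninhibited high control | medium = Bis-Tris pH 6.0, DTT, detergent | signal = fluorescence intensity of OMFP turnover product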
STEP block = inhibitors of human striatal-enriched phosphatase STEP. inhibition, % at 20 µM. recombinant STEP, OMFP fluorogenic substrate, fluorescence. AID 588621. 0.25% of 360,000 active. P54829;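 active = inhibition at 20 µM, scaled per plate between control wells, above about 37%, limit read from the data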;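 also: 0% = DMSO with enzyme and substrate and 100% = substrate only without enzyme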
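Material: STEP (striatal-enriched tyrosine phosphatase) enzyme, cell-free; Compound dosing: 20 µM single dose in 1% DMSO; Technique: fluorescence read at 480 nm ex / 540 nm em; Times: reaction 20 min, ambient temperature; Medium: 50 mM Bis-Tris pH 6.0 with 2.5 mM DTT and 0.005% Tween 20; Also added: OMFP at 25 µM.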
NadD inh = inhibitors of Staphylococcus aureus NadD; inhibition, % at 20 µM; purified NadD enzyme, colorimetric absorbance read-out; 0.78% of 360,000 active; in the data active = inhibition above about 26%
DNMT1 interf DR = shows spectral interference in the DNMT1 beacon assay; 200 tested, under 10 active; shares compounds with DNMT1 block; IC50, µM; molecular beacon fluorescence, spectral interference counter-screen; call rule not given here
DNMT1 confirm = confirmation of human DNMT1 inhibitors; inhibition, % at 10 µM; DNMT1 molecular beacon HinP1I cleavage, fluorescence; AID 602385; 8% of 2,300 active; shares compounds with DNMT1 block;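 active = average inhibition of at least 30% in the single-concentration confirmation test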
Beacon interf = shows spectral interference in the DNMT1 beacon assay | 1% of 2,300 active | AID 602387 | shares compounds with DNMT1 block | activation (fluorescence interference), % at 10 µM | DNMT1 molecular beacon spectral interference counterscreen, fluorescence 485/520;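 active = activation of at least 30% at 10 µM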;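 also: DNMT1 catalytic domain with a HinP1I cleavage step and a FAM/dabcyl DNA beacon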
* marks the source's active call; other numbers are inactive results; / = no result shown. Compounds with a hit are over-represented: about 2.4% of the library has one in this group of screens.

SMILES | DNMT1 block | SUMO1 PPI mod | Scp1 inh | LMPTP inh | STEP block | NadD inh | DNMT1 confirm | Beacon interf | others
CC1(C)CC2(CCCN(CC(O)(c3ccccc3)c3ccccc3)C2)CCO1 (stereo unspecified) | 94* | 2 | -6 | 1 | 1 | -4 | 4 | 3
CCC(=O)NCc1cc(-c2nn(C)c(=O)c3ccccc23)ccc1C | 1 | 9 | -3 | -2 | -2 | -1 | / | /
O=C(O)c1ccc(NS(=O)(=O)c2ccc3c(c2)C2C=CCC2C(c2ccccc2F)N3)cc1 (stereo unspecified) | 62* | 35 | -4 | 3 | -2 | 21 | 29 | 1 | DNMT1 interf DR=>99
Cc1ccc(NC(=O)C2CCCN2C(=O)c2cccs2)c(C)c1 (stereo unspecified) | 0 | -10 | 17 | -2 | -3 | 10 | / | /
CC1=C(C(=O)Nc2ccc(C)cc2C)C(c2ccc(Cl)cc2)n2nc(C(=O)OC(C)C)nc2N1 (stereo unspecified) | 57* | -3 | -4 | -3 | 3 | 3 | 2 | 0
Nc1c(C(=O)NCc2ccc3c(c2)OCO3)c2nc3ccccc3nc2n1CCCN1CCOCC1 | 62* | 47* | -4 | -2 | 15 | -7 | 10 | 10
CCN(C(=O)c1cc2c(=O)[nH]c3ccc(C)cc3c2s1)c1ccccc1C | 18 | -1 | -9 | -1 | 9 | -10 | / | /
COc1cc(/C=N/NC(=O)c2nnn(-c3nonc3N)c2C)ccc1OCc1ccc(Cl)cc1 | 58* | 4 | / | 20 | 8 | 16 | -1 | -1
Cc1nnc(NC(=O)c2cc(-c3ccco3)nc3ccccc23)s1 | 96* | 25 | / | 27 | 21 | 15 | 18 | 1
CCOC(=O)C1CCCN(C(=O)c2cccs2)CC1 (stereo unspecified) | -1 | -5 | / | -2 | -2 | -4 | / | /
COC(=O)c1cccc(NC(=S)Nc2cccc(Cl)c2C)c1 | -9 | 3 | 3 | 2 | -3 | -1 | / | /
CN(C)CCc1cc2c(c3c1ccc1ccccc13)OCO2 | 60* | -15 | -4 | -1 | 4 | -11 | 37* | 6 | DNMT1 interf DR=>99
COC(=O)COc1ccc(S(=O)(=O)Nc2ccccc2SC)cc1 | 79* | -1 | -28 | -1 | -1 | -4 | 4 | 8
O=C(N/N=C/c1ccccc1)c1ccc(CN2C(=O)c3cccc4cccc2c34)cc1 | 53* | -6 | 40 | 4 | 10 | 15 | 0 | 2
C=CCn1c(SCC(=O)Nc2ccc(OC)cc2)nc2ccccc2c1=O | -2 | 2 | 0 | -1 | 2 | -3 | / | /
COC(=O)C1=COC(OC2OC(CO)C(O)C(O)C2O)C2C(C)CC(=O)C12 (stereo unspecified) | 74* | 2 | / | 8 | 18 | 0 | 2 | 2
Cc1ccc(S(=O)(=O)N(C)C)cc1NC(=O)COC(=O)c1ccc2c(c1)OCO2 | 7 | 0 | -2 | -1 | 0 | 1 | / | /
COc1cc([N+](=O)[O-])ccc1-c1ccc(/C=C2\C(=O)ON=C2c2ccccc2)o1 | 80* | 64* | 3 | 3 | 4 | 45* | 18 | -6
COc1ccc2nc(C)cc(SCC(=O)N/N=C/c3cccc4ccccc34)c2c1 | 53* | 1 | -11 | 26 | 3 | 9 | 3 | -3
COc1ccccc1N1C(=NC(=O)C2CCCCC2)SC2CS(=O)(=O)CC21 (stereo unspecified) | 1 | 6 | -5 | 0 | 3 | -4 | / | /
COc1cccc2cc(C(C)N(CCCN3CCOCC3)C(=S)Nc3cccc(C)c3C)oc12 (stereo unspecified) | -1 | -1 | 2 | -2 | 0 | 2 | / | /
c1ccc(-c2cnn3c(-c4ccccc4)c(-c4ccccc4)nc3n2)cc1 | 178* | -50 | 6 | -6 | -190 | 17 | 13 | 60*
CCc1c(Cl)nc(N)nc1Nc1ccccc1C | 75* | -1 | -10 | 0 | -3 | 1 | 1 | 2
COc1ccccc1C1C2=C(CC(C)(C)CC2=O)N(CC(=O)O)C2=C1C(=O)CC(C)(C)C2 | 52* | -8 | -8 | -1 | 0 | -9 | 7 | 9
COc1cc(/C=C2/C(=O)NN(c3cccc(C)c3)C2=O)ccc1OC(=O)c1ccco1 | 7 | 10 | 15 | 10 | 13 | 19 | / | /
SMILES | DNMT1 block | SUMO1 PPI mod | Scp1 inh | LMPTP inh | STEP block | NadD inh | DNMT1 confirm | Beacon interf | others
OC(CNCCN1CCNCC1)Cc1ccccc1 (stereo unspecified) | 4 | -14 | -15 | -6 | -4 | -6 | / | /
Cc1ccc(-n2nnc3c(=O)n(CC(=O)c4ccccc4)cnc32)cc1 | 8 | -1 | -5 | 13 | 2 | -7 | / | /
O=C(OCCc1cc2ccccc2c(=O)o1)c1ccc2c(c1)OCO2 | 71* | 8 | -4 | 17 | 1 | -8 | 1 | 1
Cc1nn(Cc2ccccc2)c(C)c1NC(=O)CSc1nc(C2CC2)nc2c1cnn2-c1ccccc1 | 58* | 1 | 9 | 0 | 0 | 11 | 5 | -5
O=C(C1=C[C@@H](c2ccc(Br)cc2)C[C@@H](OCCCCO)O1)N1CCN(Cc2ccccc2)CC1 | -14 | -4 | 0 | 0 | 1 | -2 | / | /
Cc1ccc(-c2nc3c(c(=O)[nH]c(=O)n3Cc3ccccc3)n2C)o1 | 70* | 0 | 27 | 10 | 2 | 10 | 4 | 0
Cc1ccc(NC(=O)c2cc([N+](=O)[O-])ccc2N2CCOCC2)cc1C | 0 | -25 | -10 | 2 | -1 | -3 | / | /
Cc1ccc(C(=O)N2CCN(Cc3ccccc3)CC2)o1 | 3 | -1 | -4 | -1 | 0 | 2 | / | /
O=C(COC(=O)c1cc(Br)ccc1Cl)NC(=O)NCc1ccccc1 | 1 | 7 | -7 | 0 | -1 | 2 | / | /
O=C(NCCCO)c1ccc2nc(-c3ccco3)c(-c3ccco3)nc2c1 | 49 | 45* | 22 | 0 | 8 | 11 | 2 | 1
Cc1cccc(OCC(=O)Nc2cccc(-c3nnc(-c4ccccc4)o3)c2)c1C | 57* | 2 | 2 | 0 | -1 | 1 | -2 | -3
NC(CC(=O)NC(c1ccccc1)(c1ccccc1)c1ccccc1)C(=O)O (stereo unspecified) | 1 | 1 | -7 | -2 | -2 | 4 | / | /
